Assay outcomes from PubChem.
This is a sample that favours compounds with a hit; in the whole collection about 3.7% have one here.
KCNQ1 block = inhibitors of human KCNQ1 potassium channel; B-score at 10 µM; CHO-K1 KCNQ1, FluxOR thallium flux fluorescence; hits give high values; 310,000 tested, 1.3% active; AID 2642; P51787;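 active = compounds whose thallium flux B-score, printed positive for inhibition, exceeds three library SD while starting fluorescence stays within three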;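 also: channel opened by potassium depolarization with thallium stimulus after 20 min compound exposure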
KCNK9 inh = human KCNK9 channel inhibition; Q9NPC2; HEK293 KCNK9, FluxOR thallium flux fluorescence; hits give low values; B-score at 10 µM; 310,000 tested, 1.2% active; AID 488922;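 active = ratio B-score over 3 SD below the library mean, with starting fluorescence within 5 SD of its mean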;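 also: negative B-score means less thallium flux so channel inhibition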
KCNK3 block = human KCNK3 channel inhibition, primary screen | O14649 | CHO-KCNK3 thallium flux, FluxOR fluorescence; hits give low values | B-score at 10 µM | 340,000 tested, 0.84% active | AID 602410;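 active = B-score under library mean minus 4 SD, starting fluorescence ratio at most library mean plus 5 SD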;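 also: more negative B-score means stronger inhibition of thallium flux through KCNK3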
Kir21 block = Kir2.1 (mouse) channel inhibition | P35561 | HEK293-Kir2.1, FluxOR thallium flux fluorescence; hits give low values | B-score at 10 µM | 310,000 tested, 0.85% active;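 active = fluorescence ratio B-score at or below minus 3 SD of library scores, with starting-brightness B-score within 2 SD, cut at about -4.2 in these data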;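 also: channel flux triggered by added potassium and thallium sulfate stimulus; B-score of peak minus minimum fluorescence over baseline after thallium stimulus; more negative B-score means stronger Kir2.1 block with less thallium influx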
KCNQ1 pot = potentiates or activates the human KCNQ1 potassium channel. CHO-K1 KCNQ1, thallium flux FluxOR fluorescence; hits give high values. 310,000 tested, 0.35% active. B-score at 10 µM;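 active = fluorescence ratio B-score, a plate-corrected score, at least three library SD, with initial intensity B-score within 5 SD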
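assay system = CHO-K1 cells stably expressing KCNQ1 | medium = assay buffer, equal DMSO in all wells | timing = 37 °C overnight plating, 90-min dark dye load, 20-min compound pretreatment | measured by = kinetic FluxOR thallium fluorescence, 10-s 1-Hz baseline, 110-s post-stimulus read | measure = fluorescence change relative to baseline, converted to B score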
hERG rescue = compounds protecting human hERG from proarrhythmic drug block. Q12809. CHO-hERG, FluxOR thallium flux, dofetilide IC70 present. activation (rescue from dofetilide block), less the hit threshold, % at 10 µM. 310,000 tested, 0.51% active. AID 1511;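 active = activation above the mean of controls blocked by dofetilide plus 5 SD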;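 also: thallium influx through hERG after potassium depolarization seen as dye fluorescence rise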
Each line names hits and unclear results; the compound was inactive in the other large screens.

COc1cc2cc(CN(Cc3cccs3)C(=S)Nc3cccc(C)c3)c(=O)[nH]c2cc1OC	KCNQ1 block 7 (no result: KCNK3 block)
CN(c1cccc(NC(=O)CN(c2cccc(Cl)c2)S(=O)(=O)c2ccc(Cl)cc2)c1)S(C)(=O)=O	KCNK9 inh -7.3
Cc1ccc(C(=O)N2CCCC(C(=O)c3cc(F)ccc3F)C2)s1 (centres undefined)	Kir21 block -5
Cc1cc(NC(=O)CSc2ncnc3c2cnn3-c2ccccc2)no1	hERG rescue 13.6
CCn1ncc(/C=N/NC(=O)c2ccc3c(c2)OCO3)c1C	none
Cc1sc2ncnc(N3CCC(C(=O)N(C)CC(=O)Nc4ccc(Cl)c(C(F)(F)F)c4)CC3)c2c1C	KCNQ1 block 9
COC(=O)c1cccnc1NC(=S)NC1CCCCC1	KCNQ1 pot 18
O=C(Nc1ccccc1C(=O)NC(Cc1ccccc1)C(=O)NC1CCCCCC1)c1ccccc1 (centres undefined)	KCNQ1 block 6
N#C/C(=C(/O)CSc1nnc(Cc2cccs2)n1C1CCCCC1)c1nc2ccccc2[nH]1	none
CCOC(=O)c1cc(-c2ccc(Cl)cc2)nc2c1c(=O)[nH]c(=O)n2CCOC	none
O=S(=O)(/N=C(/Nc1cccnc1)c1ccccc1)c1ccc(F)cc1F	none (no result: KCNQ1 block, KCNK9 inh, Kir21 block, KCNQ1 pot, hERG rescue)
CC(=O)c1cccc(NC(=O)COc2cc3oc(=O)c(CC(C)O)c(C)c3cc2Cl)c1 (centres undefined)	none
COc1ccc(C(C(=O)NC2CCCCC2)N(Cc2cccs2)C(=O)Cc2c[nH]c3ccccc23)cc1 (centres undefined)	KCNK9 inh -7.26
O=C1c2cccc3c([N+](=O)[O-])ccc(c23)C(=O)N1O	KCNQ1 block 8
O=C(COC(=O)c1ccc(O)cc1O)N=c1sccn1Cc1ccccc1Cl	KCNK9 inh -6.9
CC(NCC(O)COCc1ccc(Cl)cc1)c1ccccc1 (centres undefined)	Kir21 block -8.47
c1ccc(CCn2cccc2)nc1	none (no result: KCNQ1 block, KCNK9 inh, Kir21 block, KCNQ1 pot, hERG rescue)
Cc1ccc(NC(=S)Nc2ccc(S(=O)(=O)N3CCOCC3)cc2)cc1S(=O)(=O)N1CCOCC1	KCNQ1 block 7
O=C(Cc1cccs1)NC(c1ccccc1)c1ccccc1	none
CC(C)CCN1C(=O)c2ccc(C(=O)Nc3ccc(Br)cc3C(=O)O)cc2C1=O	KCNQ1 block 6
CCn1c(C)c(C)c2cc(C(=O)Nc3cccc(Cl)c3)ccc21	KCNQ1 block 6
COc1ccc(S(=O)(=O)N2CCNCC2)cc1	hERG rescue 6.5
Cc1ccc(NC(=S)NCCSc2ccc(Cl)cc2)c(C)c1	none
Cc1ccc(S(=O)(=O)N2CCOCC2)cc1NC(=O)COC(=O)c1cccnc1Cl	hERG rescue 35.0
S=c1[nH]cnc2scc(-c3ccccc3)c12	KCNQ1 pot 18, hERG rescue 60.3
O=C(NC1CC1)c1cccc(NC(=O)c2cnn(-c3ccccc3)n2)c1	none (no result: KCNQ1 block, KCNK9 inh, Kir21 block, KCNQ1 pot, hERG rescue)
COc1ccc(S(=O)(=O)N2CCC(C(=O)NCC3CC3)CC2)cc1	none
CS/C(=C/[N+](=O)[O-])Nc1cccc2c1C(C)CC2(C)C (centres undefined)	none
CCc1ccccc1Nc1ncnc2ccccc12	none
CN(c1ccccc1)S(=O)(=O)CS(=O)(=O)N(C)c1ccccc1	none (no result: KCNQ1 block, KCNK9 inh, Kir21 block, KCNQ1 pot, hERG rescue)
CC1CCCC(NC(=O)CCNC(=O)c2ccccc2Cl)C1C (centres undefined)	none
CSCCC(NC(=O)c1ccco1)C(=O)N(C)CC(=O)Nc1c(Cl)cccc1Cl (centres undefined)	none
CC(C)(C)C(=O)NC(=S)NNC(=O)C(c1ccccc1)c1ccccc1	KCNQ1 pot 31
C=CCN(c1ccccc1)S(=O)(=O)c1ccc2c(c1)NC(=O)C(C)S2 (centres undefined)	none
O=C(CSc1nnc(-c2cccs2)n1C1CC1)NC1CCS(=O)(=O)C1 (centres undefined)	none (no result: KCNQ1 block, KCNK9 inh, Kir21 block, KCNQ1 pot, hERG rescue)
Cc1cc2ccccn2c1C(=S)NC(=O)c1ccccc1	KCNQ1 pot 26, hERG rescue 34
CCn1ccnc1CN1CCc2c([nH]c3ccccc23)C1C(C)(C)C (centres undefined)	Kir21 block -7.65
O=c1cc(O)c2ccccc2n1Cc1ccccc1F	none
O=C1CSC(c2cccnc2)N1C1CCCCC1 (centres undefined)	none
COc1ccc2cc(C(=O)NCc3ccccc3)c(=Nc3ccc(C(=O)O)cc3)oc2c1	hERG rescue 6.8
CC(C)P(=O)(Cc1cccc(C#N)c1)C(C)C	none
N#Cc1ccc(OCC(=O)NCC2COc3ccccc3O2)cc1 (centres undefined)	none (no result: KCNQ1 block, KCNK9 inh, Kir21 block, KCNQ1 pot, hERG rescue)
CCOc1ccc(N=C2SCCCN2C(=O)c2c(CC)noc2C)cc1	none
CCCN(CCC)C1=CC(=[N+]2CCCC2)CC(C)(C)C1	KCNQ1 block 6
CCOC(=O)C1=CNS(=O)(=O)NC1c1ccc(C(=O)OC)cc1 (centres undefined)	none (no result: KCNQ1 block, KCNK9 inh, Kir21 block, KCNQ1 pot, hERG rescue)
Cc1ccc(N2CCN(C(=O)c3ccccc3NC(=O)/C=C\C(=O)O)CC2)cc1	none
CC1(C)Cc2c(sc3c2c(=N)n(Cc2ccco2)c(=O)n3Cc2ccc(Cl)cc2)CO1	KCNQ1 block 8
COc1cc(/C=C2\C(=O)N(c3ccc(NC(C)=O)cc3)N=C2c2ccccc2)ccc1O	none
Cc1[nH][nH]c(=O)c1C(c1ccc(-c2cccc(C(=O)O)c2)o1)c1c(C)[nH][nH]c1=O	none
OCCNc1nc(-c2ccccc2)c2cc(Cl)ccc2n1	none
Cc1ccc(/C=N/N(Cc2ccccc2)c2ccccc2)o1	KCNK9 inh -6.8
CC(=N\NC(=O)c1ccc([N+](=O)[O-])cc1)/C(=N/O)C(=O)Nc1ccccc1	KCNQ1 block 6
COc1cccc(OCCNC(=O)Nc2cc(F)c(F)cc2Cl)c1	hERG rescue 6.1
O=C(NNC(=S)NC(=O)c1ccc(Br)cc1)c1cccc([N+](=O)[O-])c1	KCNQ1 pot 21
CCCc1cc(=O)[nH]c(SCC(=O)NC(=O)c2ccccc2)n1	none
CCN(CC)C(=O)Cn1cc(C(=O)C(=O)N2CC=C(c3ccccc3)CC2)c2ccccc21	hERG rescue 38
CCOC(=O)C1CCN(c2cc3c(cc2NC(=O)c2ccc(OC)c(OC)c2)n(C)c(=O)n3C)CC1	KCNK9 inh -6.8
OCCC1CN(Cc2ccccc2OC2CCCC2)CCN1Cc1ccsc1 (centres undefined)	Kir21 block -4.45
COc1ccc(CNC(=O)CN(Cc2ccccc2)S(=O)(=O)c2ccc(Cl)cc2)cc1	none
OCCCc1nc2n(n1)C(c1ccccc1)C=C(c1ccc(F)cc1)N2 (centres undefined)	none
CS(=O)(=O)N(CC(=O)N1CCc2ccccc2C1)c1cccc(F)c1	Kir21 block -4.2, hERG rescue 11
